This is a sample that favours compounds with a hit; in the whole collection about 3.7% have one here.
NPY-Y2 antag – antagonists of human neuropeptide Y receptor Y2 | P49146 | NPY-Y2 expressing cells, antagonist mode | inhibition, % at 2.7 µM | 140,000 compounds, 0.99% hits; in the data active means inhibition above about 17%;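 further: 0% = vehicle with agonist challenge and 100% = reference antagonist with challenge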
Furin inh – human furin inhibition. P09958. purified furin, fluorogenic substrate cleavage. inhibition, % at 20 µM or 30 µM. 220,000 compounds, 0.061% hits; in the data active means inhibition above about 25%
NPY1 pot ag – potentiators or agonists of human neuropeptide Y receptor Y1 | P25929 | NPY-Y1 expressing cells, potentiator/agonist activation | 220,000 compounds, 0.37% hits | activation, % at 3.6 µM | AID 1304; in the data active means activation above about 33%, passing the limit was not always enough;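 further: cells stimulated with NPY at EC10 then isoproterenol at EC100; 0% = low agonist plus stimulus and 100% = saturating agonist plus stimulus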
Target sequence (P25929 whole entry, looked up): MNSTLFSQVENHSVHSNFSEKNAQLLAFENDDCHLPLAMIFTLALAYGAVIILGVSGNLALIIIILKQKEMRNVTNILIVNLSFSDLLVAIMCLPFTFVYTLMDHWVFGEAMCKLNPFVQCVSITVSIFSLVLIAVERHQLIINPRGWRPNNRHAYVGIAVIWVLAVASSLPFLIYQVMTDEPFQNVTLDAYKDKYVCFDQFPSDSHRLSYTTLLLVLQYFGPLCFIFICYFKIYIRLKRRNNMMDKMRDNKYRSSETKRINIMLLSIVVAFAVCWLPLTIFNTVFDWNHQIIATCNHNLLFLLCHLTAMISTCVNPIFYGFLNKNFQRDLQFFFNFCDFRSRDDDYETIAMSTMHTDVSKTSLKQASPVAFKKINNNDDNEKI
NPY2 pot ag – potentiates or activates human NPY-Y2 receptor | P49146 | cells expressing NPY-Y2, potentiator/agonist read-out | activation, % at 3.6 µM | 220,000 compounds, 0.45% hits; in the data active means activation above about 27%;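 further: cells stimulated with NPY near EC25 plus isoproterenol at EC100; 0% = vehicle plus submaximal agonist and 100% = vehicle plus saturating agonist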
NPY-Y1 antag – NPY-Y1 (human) receptor antagonism; HEK293-CNG Y1 cells, membrane potential fluorescence; NPY at EC95, then isoproterenol; 200,000 compounds, 1% hits; AID 1040; inhibition, % at 3.6 µM;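 active means inhibition above the campaign mean inhibition of all tested compounds plus 3 SD, cut at about 20% in these data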;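 further: 0% = DMSO wells given NPY plus isoproterenol and 100% = isoproterenol alone without NPY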
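Material: HEK293 cells with Y1 receptor plus CNG channel; times: compound incubation 1 h at room temperature, readout 45 min post-stimulation; signal: fluorescence, membrane potential probe; read-out basis: fluorescence ratio normalized to % inhibition between controls; benchmarks: full-block control isoproterenol-only wells, zero-block control NPY plus isoproterenol wells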
KCC2 mod – modulators of human KCC2 chloride dependent transport | 190,000 compounds, 2.2% hits | AID 1456 | KCC2 cells, thallium flux FluoZin-2 fluorescence | Q9H2X9 | B-score of Tl+ flux slope (higher = more flux/activation; lower = inhibition) at 10 µM;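 active means thallium flux slope and its plate-corrected score both differing from the plate sample mean at a set confidence after two filtering rounds, in either direction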;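 further: slope of fluorescence scaled to starting intensity during 10 to 20 s after thallium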
KCC2 secondary – confirmation of human KCC2 transport modulators. shares compounds with KCC2 mod. HEK293-KCC2, thallium flux, FluoZin2 fluorescence; stronger effect = higher value. 3,700 compounds, 15% hits. normalised thallium flux (F/F0 slope) at 10 µM;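 active means thallium flux slope above the same plate's solvent-only control mean plus 3 SD; inconclusive means the two replicate wells disagree; inactive means no significant difference from solvent-only control wells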
KCC2 bumet counter – bumetanide-insensitive thallium flux in KCC2 cells with ouabain, counter-screen. shares compounds with KCC2 mod. HEK293-KCC2 + bumetanide/ouabain, thallium flux FluoZin2; stronger effect = higher value. normalized thallium flux at 10 µM. 3,700 compounds, 49% hits;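 active means thallium entry rate above the same plate's blocked-transporter control wells by more than 3 SD; inconclusive means the two repeat wells disagree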;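 further: raw slope of fluorescence over initial fluorescence between 10 and 20 s after thallium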
KCC2 secondary2 – confirmation of human KCC2 transport modulators | shares compounds with KCC2 mod | HEK293-KCC2, thallium flux FluoZin2 fluorescence; actives lie on both sides; F/F0 rise rate, 10–20 s post-thallium | normalized thallium flux at 10 µM | 3,700 compounds, 23% hits;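 active means thallium flux slope more than 3 SD above or below the plate's solvent-only control mean, mostly below; inconclusive means the two repeat wells disagreed; inactive means no significant shift from solvent-only controls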;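 further: raw slope with 0.1% DMSO as baseline and bumetanide as block control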
HEK293 Tl flux – counter-screen for KCC2 modulators: effect in parental HEK293 cells; 3,700 compounds, 46% hits; shares compounds with KCC2 mod; thallium flux FluoZin2, ouabain; baseline-ratio fluorescence slope, 10–20 s after thallium; thallium flux rate (normalised fluorescence) at 10 µM;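 active means thallium flux rate significantly above the same plate's solvent-only control wells, beyond their mean plus 3 SD; inconclusive means the two replicate wells gave conflicting results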
KCC2 retest ouab – KCC2 (human) modulation, ouabain retest; shares compounds with KCC2 mod; HEK293-KCC2, thallium flux FluoZin2 fluorescence; bidirectional: low = inhibitor, high = activator; 3,700 compounds, 48% hits; raw Tl+ flux slope (below DMSO = inhibition, above = activation) at 10 µM;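 active means thallium flux slope beyond 3 SD from same-plate DMSO control mean in most replicates, usually higher, sometimes lower; inconclusive means repeat tests gave conflicting results; inactive means no significant difference from controls in most replicates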;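 further: slope of initial-normalized fluorescence between seconds 10 and 20 after thallium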
HEK293 Tl flux2 – acts in parental HEK cells, second KCC2 counter-screen. shares compounds with KCC2 mod. HEK293 parental, thallium flux FluoZin-2 fluorescence slope. thallium flux slope at 10 µM. 3,700 compounds, 33% hits. AID 1718;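 active means thallium flux slope above the same plate's solvent-control mean plus 3 SD in both duplicate wells; inconclusive means duplicate wells that disagreed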;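 further: run without ouabain in cells lacking the KCC2 cotransporter; slope of fluorescence scaled to its starting value between 10 and 20 s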
The depositor's hits bear a star; u = inconclusive; x = no result shown.

SMILES | NPY-Y2 antag | Furin inh | NPY1 pot ag | NPY2 pot ag | NPY-Y1 antag | KCC2 mod | KCC2 secondary | KCC2 bumet counter | KCC2 secondary2 | HEK293 Tl flux | KCC2 retest ouab | HEK293 Tl flux2
CCCCCCC(=O)NNC(=O)c1c(O)c2ccccc2n(CC)c1=O | x | -13 | -3 | -2 | 16 | 5.6* | 0.0064 | 0.017* | 0.034 | 0.017* | 0.025* | 0.016*
Cn1c(O)c(N=NC(=S)Nc2ccccc2F)c2cc(S(=O)(=O)N3CCOCC3)ccc21 | x | -12 | 3 | -2 | -3 | 37* | 0.016* | 0.056* | 0.036 | u | 0.044* | u
CC(C)c1nc2sc3c(=O)[nH]c(=S)[nH]c3c2c2c1CCC2 | 3 | -20 | 0 | 4 | -2 | -7.9* | 0.016 | 0.0063* | u | 0.0051* | 0.0094* | u
O=C(Nc1nc(=O)c2ccccc2s1)c1ccc(Cl)cc1 | 2 | -5 | 7 | -23 | 2 | x | x | x | x | x | x | x
CCc1c(-c2n[nH]c(=S)n2Cc2ccccc2)csc1C | 3 | -12 | 10 | 17 | 0 | 14* | u | 0.066* | 0.03 | 0.017* | 0.035* | 0.011*
COc1ccc(-c2nnc(SCc3ncc(-c4ccccc4)o3)o2)cc1 | 21* | -32 | -24 | -25 | 21* | -3* | 0.0068 | 0.0047 | u | 0.0066 | 0.018 | 0.01
O=C(NC(=S)NC1CCCC1)c1ccccc1Br | -1 | -8 | -11 | -13 | 9 | 8.8* | 0.013* | 0.055* | 0.037 | 0.022* | u | 0.015*
CC1CCN(C(=O)C2CCN(S(=O)(=O)c3cc(Cl)ccc3Cl)CC2)CC1 | x | -16 | 1 | -17 | x | x | x | x | x | x | x | x
C/C(=N\NC(=S)NCc1ccccc1)c1ccc(Cl)s1 | x | -23 | -10 | -12 | 2 | 10* | 0.0097 | 0.017* | 0.034 | u | 0.026* | 0.012
CS(=O)(=O)N(CC(=O)N1CCN(c2ccccc2)CC1)c1cccc(Br)c1 | 2 | -15 | 5 | 4 | 6 | x | 0.0063 | 0.005 | 0.023* | 0.0076 | 0.015* | 0.01
Nc1nc(Nc2ccccc2)nc(NCc2ccccc2)c1[N+](=O)[O-] | x | -8 | 17 | 23 | x | -0.062 | x | x | x | x | x | x
Cc1nc(NC(=S)NC(=O)c2ccccc2)sc1C | x | -20 | 6 | 2 | x | 46* | 0.015* | 0.06* | 0.034 | 0.028* | 0.037* | 0.013*
O=C(NCc1ccccn1)C(=O)Nc1nc(-c2ccccc2)cs1 | x | 3 | -2 | -7 | x | 3.5 | x | x | x | x | x | x
CCCCCCCC(=O)NNC(=O)c1c(O)c2ccccc2n(CC)c1=O | x | -8 | -10 | -11 | 2 | 11* | 0.0052 | 0.016* | 0.033 | 0.017* | u | 0.019*
Cc1ccc(C)c(N2CCN(C(=O)c3cc(S(=O)(=O)N4CCOCC4)ccc3F)CC2)c1 | -1 | -20 | 11 | 19 | -4 | -0.24 | x | x | x | x | x | x
COc1ccc(C(=O)CN2Cc3ccccc3C2=N)cc1 | x | -30 | 13 | 3 | x | -1.6 | x | x | x | x | x | x
Cc1cccc2cc3c(NC(=O)C(C)C)nn(C)c3nc12 | -1 | -30 | -1 | 2 | -1 | -1.2 | x | x | x | x | x | x
